This is a sample that favours compounds with a hit; in the whole collection about 2.5% have one here.
Granule exo inh: LAMP-1 surface exposure blockers, TALL-104 cells – cell-based, flow cytometry, MLPCN library, primary screen; TALL-104 LAMP-1 surface exposure; cells stimulated with thapsigargin and PMA; inhibition, % at 10 µM; 360,000 tested, 0.66% active; AID 651702, 2012;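 active means inhibition above about 55%, limit read from the data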
HGIII-sPLA2 inh: human group III sPLA2 inhibitors, primary screen, biochemical, QFRET, BODIPY PC-A2 liposome substrate. Group 3 secretory phospholipase A2 (Homo sapiens), Q9NZ20. QFRET BODIPY PC-A2 liposome hydrolysis, fluorescence. inhibition, % at 12.2 µM. 370,000 tested, 0.56% active;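 active means inhibition above mean plus 3 SD of compounds lying within the high and low control bounds, cut at about 19% in these data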;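 further: 0% = median of test compound wells and 100% = no enzyme DMSO wells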
Target sequence (Q9NZ20 whole entry, looked up): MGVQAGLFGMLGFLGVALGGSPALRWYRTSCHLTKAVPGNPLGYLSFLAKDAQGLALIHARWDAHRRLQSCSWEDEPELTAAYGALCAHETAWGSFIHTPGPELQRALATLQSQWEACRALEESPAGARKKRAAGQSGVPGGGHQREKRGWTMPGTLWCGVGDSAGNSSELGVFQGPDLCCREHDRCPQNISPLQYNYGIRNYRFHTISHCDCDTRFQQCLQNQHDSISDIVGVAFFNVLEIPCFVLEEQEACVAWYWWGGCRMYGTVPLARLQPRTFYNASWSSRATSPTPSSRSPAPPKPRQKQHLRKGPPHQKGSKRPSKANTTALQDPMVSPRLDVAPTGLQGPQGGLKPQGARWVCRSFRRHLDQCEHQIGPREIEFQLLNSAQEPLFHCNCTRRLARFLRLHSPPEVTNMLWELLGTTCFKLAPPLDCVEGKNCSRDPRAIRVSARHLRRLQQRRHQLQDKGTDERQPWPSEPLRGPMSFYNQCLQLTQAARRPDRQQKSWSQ
MC4R ag barr: MC4R agonists recruiting beta-arrestin, primary screen, cell-based, luminescence, agonist arm of biased-ligand search. 360,000 tested, 0.98% active. AID 540308, 2011. U2OS MC4R beta-arrestin complementation; percent of melanotan II response, DMSO zero. activation, % at 8.9 µM. Melanocortin receptor 4 (Homo sapiens), P32245;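 active means activation above a per-plate cutoff, the mean activation of sample wells on that plate plus 3 SD, cut at about 8% in these data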
NTR1 ag: agonists of human NTR1, primary screen, imaging, U2OS cells, beta-arrestin-GFP, high content | 330,000 tested, 0.17% active | activation, % at 20 µM | NTR1-U2OS beta-arrestin-GFP spot imaging, agonist mode | Neurotensin receptor type 1 (Homo sapiens), P30989;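 active means activation at or above 40% of the spot to cytoplasm intensity ratio, with at least 20 cells analyzed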;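 further: 0% = DMSO without peptide and 100% = 100 nM NTR1 peptide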
MC4R antagonist: MC4R antagonists of cAMP signaling, primary screen, cell-based, TR-FRET, antagonist arm of biased-ligand search; inhibition, % at 6.5 µM; Melanocortin receptor 4 (Homo sapiens), P32245; AID 540295, 2011; 360,000 tested, 0.48% active; MC4R-expressing cells, MTII-stimulated cAMP, LANCE TR-FRET;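 active means inhibition above its plate's cutoff, the mean of tested wells on that plate plus 3 SD, cut at about 29% in these data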;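 further: 0% = Melanotan II alone and 100% = Melanotan II plus saturating MCL0020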
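Material – human MC4R-expressing U2OS cells · Repeats – no replicates · Detection – TR-FRET with Eu-cAMP and labeled anti-cAMP, 671 nm · Times – compound 30 min, challenge 1 h, detection 1 h · Compound – single nominal compound dose of 6.5 µM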
Bfl-1 A1 inh: caspase 3/7 activation in MEF A1-2A-BIM cells, primary screen, A1 inhibitor project, cell-based, luminescence, HTS; caspase activation, % (no concentration beside the values); Caspase-Glo 3/7 luminescence, 3 h; percent of clofoctol response, vehicle zero; 330,000 tested, 0.066% active;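 active means over half of replicate activation scores above 10%, or exactly half above 10 with the replicate mean above 10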
Exocytosis CP01: inhibitors of lytic granule exocytosis, confirmation, TALL-104 cells, flow cytometry, Cherry Pick01 | shares compounds with Granule exo inh | LAMP-1 externalization; stimulated with PMA plus thapsigargin | inhibition, % at 10 µM | 1,500 tested, 11% active; in the data active means inhibition above about 60%;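 further: 0% = stimulated vehicle wells and 100% = unstimulated wells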
Starred values were filed as active, the others as inactive; . = not tested or not shown.

SMILES | Granule exo inh | HGIII-sPLA2 inh | MC4R ag barr | NTR1 ag | MC4R antagonist | Bfl-1 A1 inh | Exocytosis CP01
COc1ccc(CN2CCCC(CO)(Cc3ccc(F)cc3)C2)c(OC)c1OC (stereo unspecified) | 61* | -1 | 2 | 4 | 21 | 1 | -15
Cc1ccc(NS(=O)(=O)c2cc(C(=O)NCc3cccnc3)ccc2C)cc1 | 63* | -5 | -3 | 0 | 11 | 0 | -14
O=C(Nc1nc2ccccc2s1)c1ccc(F)cc1 | 1 | -3 | -1 | 1 | 13 | -9 | .
CCOc1ccc2[nH]c(C)c(CN3CCN(C)CC3)c(=O)c2c1 | 68* | 1 | -1 | -1 | -3 | 0 | -11
CCN1C(c2ccccc2)C(C)C(=O)C(C)C1c1ccccc1 (stereo unspecified) | 58* | 3 | 1 | 3 | 23 | -1 | -2
COc1ccc(O)c(C2=Nc3ccccc3N=C(c3ccccc3)C2)c1 | 2 | -3 | -4 | 5 | 6 | 1 | .
Nc1sccc1C(=O)c1ccc(Cl)cc1 | 82* | 0 | 0 | . | 5 | . | -3
Cc1ccc(C(=O)n2nc(-c3ccco3)nc2N)cc1 | 0 | 4 | -2 | 0 | -2 | 0 | .
CC(=O)NC(c1ccc(Cl)cc1)c1ccc2cccnc2c1O (stereo unspecified) | 0 | 8 | 0 | . | 4 | . | .
O=C(CN(Cc1ccccc1)C(=O)CNS(=O)(=O)c1ccc(Cl)cc1)NCC1CCCO1 (stereo unspecified) | -4 | -2 | -2 | 0 | 2 | 0 | .
Cc1ccnc(Nc2nc(-c3ccc(Cl)cc3)cs2)c1 | 6 | -4 | 1 | 10 | 11 | 0 | .
CC1CCCN(CCOc2cccc(Oc3ccccc3)c2)C1 (stereo unspecified) | 60* | -6 | 3 | 1 | -3 | -1 | -10
COc1cc(/C=N/N=C(/N)c2nonc2N)cc(Br)c1OCc1cccc(C)c1 | -1 | -5 | 5 | 8 | 9 | 0 | .
N#Cc1c(-c2ccccc2)cc(C2CC2)nc1SCC(=O)c1cccs1 | 3 | -7 | -3 | . | 15 | . | .
Cc1cccc(C)c1OCc1cccc(C2Nc3ccccc3C(=O)N2Cc2ccco2)c1 (stereo unspecified) | . | 7 | . | . | . | . | .
COC(=O)C1CN(Cc2cn(Cc3ccc(C)cc3)nn2)CCS(=O)(=O)N1Cc1ccccc1 (stereo unspecified) | . | -4 | . | . | . | . | .
Cc1ccc(N2CCN(S(=O)(=O)c3ccc4oc(=O)ccc4c3)CC2)c(C)c1 | 86* | 5 | 3 | 1 | 20 | 0 | -13
CCC[C@H]1[C@H](N)CC[C@@]23CCCN2C(=O)CCC[C@@H]13 | . | 12 | . | . | . | . | .
C=C1C(=O)[C@]23C[C@H]1CC[C@H]2[C@]1(C)CCC[C@@](C)(C(=O)OC)[C@H]1C[C@@H]3O | . | 3 | . | . | . | . | .
O=C(C[C@H]1C/C=C\C[C@H](Cc2ccc(F)cc2)C(=O)O[C@@H](c2ccccc2)CNC1=O)N[C@@H](CO)Cc1ccccc1 | 56* | 7 | -2 | -1 | 10 | -1 | -4
COc1ccccc1NC(=O)Nc1cccc(NC(C)=O)c1 | 0 | 4 | 1 | -1 | 8 | -1 | .
CN(C)c1ccc(NS(=O)(=O)c2ccc(Cl)cc2)cc1 | -5 | 17 | 0 | 0 | 13 | -2 | .
COC(=O)[C@]12C[C@H](CC(=O)NCc3cccc4ccccc34)C(=O)N(Cc3ccc4c(c3)OCO4)C1=C[C@H](C(C)(C)C)O[C@@H]2C | . | -13 | . | . | . | . | .
COc1cc2c(cc1OC)[C@@H]1Cc3cc4c(cc3[C@H](C2)N1C)OCO4 | 79* | 1 | -1 | -4 | 10 | 0 | -14
C=CCN1C(C(=O)OC)CN(Cc2cn(Cc3ccc(OC)cc3)nn2)CCS1(=O)=O (stereo unspecified) | . | 8 | . | . | . | . | .
SMILES | Granule exo inh | HGIII-sPLA2 inh | MC4R ag barr | NTR1 ag | MC4R antagonist | Bfl-1 A1 inh | Exocytosis CP01
CCOC(=O)C1(CCOc2ccccc2)CCN(Cc2cc(OC)ccc2OC)CC1 | 84* | -4 | 0 | 0 | 2 | 0 | -7
Clc1cccc(Cl)c1C1Nc2cccc3cccc(c23)N1 | 85* | 8 | 0 | 12 | 18 | 2 | 46
CCOC(=O)C1(Cc2ccccc2)CCCN(C2CCCC2)C1 (stereo unspecified) | 59* | 1 | -2 | 0 | -7 | 1 | -4
COc1cc(SC)ccc1C(=O)NCCc1c[nH]c2ccccc12 | 62* | -76 | 0 | 2 | -1 | 0 | -4
CC(C)(C)c1ccc(OCCCN2CCC(C(O)(c3ccccc3)c3ccccc3)CC2)cc1 | . | 1 | . | . | . | . | .
COc1ccc(Cl)cc1N(C(=O)c1ccco1)C(C(=O)NC1CCCC1)c1ccco1 (stereo unspecified) | 64* | -2 | 0 | 1 | 21 | 0 | -15
N#Cc1ccc(NC(=O)Nc2ccc(Oc3ccc(NC(=O)Nc4ccc(C#N)cc4)cc3)cc2)cc1 | 62* | 2 | -1 | 31 | 26 | -1 | 81*
O=C(N[C@H](Cc1ccccc1)C(=O)N1CCN(Cc2ccccn2)CC1)[C@H]1O[C@@H](n2ccc(=O)[nH]c2=O)[C@H](O)[C@@H]1O | . | 3 | . | . | . | . | .
COC(=O)C1=C(C)N(Cc2ccccc2C(F)(F)F)C(=NCc2ccc(OC)cc2)NC1c1cccc(F)c1 (stereo unspecified) | . | -5 | . | . | . | . | .
Cc1nnc(SCC(=O)N(C2CCCCC2)C2CCS(=O)(=O)C2)n1C (stereo unspecified) | -2 | 11 | -1 | 1 | -3 | 3 | .
CCOc1ccccc1NC(=O)c1cc(S(=O)(=O)NCc2ccco2)ccc1F | 104* | -29 | 4 | 2 | 10 | 0 | -13
Cc1ccc2c(c1)N(CCCC(=O)NCc1ccc(F)cc1)C(=O)CO2 | . | 1 | . | . | . | . | .
CCc1nccn1C(=O)c1cnn2c(C(F)F)cc(-c3ccc(C)cc3)nc12 | 89* | 6 | -3 | 38 | 3 | 1 | 37
Cc1ccc(C)c(CN2C(=O)CSc3ccc(C(=O)NCC(C)CN4CCC(C)CC4)cc32)c1 (stereo unspecified) | 77* | -3 | -1 | 1 | 0 | 0 | 4
OC(CNCCC(c1ccccc1)c1ccccc1)COc1ccccc1 (stereo unspecified) | 74* | -18 | 25* | 2 | 8 | -1 | -4

High-throughput results (PubChem BioAssay)
